# PMC4545378 (Cancer chemotherapy and pharmacology, 2015)
# Values joined by “and” are separate entries in the source; they are usually repeats but may differ in a detail not shown here. Identical values can stand only once. “Also recorded” adds a separate entry of the source. Like-named read-outs stand apart in the source and are kept apart here.
# Experiments:
# [1] = tested on: RBCs; assay: BEN metabolism in 10% RBCs with ALDH and AO inhibitor; assay type: in vitro ADME, human; conditions: for inhibition of BEN metabolism (conversion of BEN to BA) in RBC: 10% RBCs in plasma, inhibitor 150 μM
# [2] = tested on: RBCs; assay: Effect of RBC concentration on BEN metabolism; assay type: in vitro ADME, human; conditions: BEN 10 μg/mL, 37 °C
# Outline: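 RBCs taken from the bottom of the packed layer, avoiding the buffy coat, and resuspended in plasma at 0, 0.1, 1 and 10%. Test compound spiked at 10 μg/mL and incubated at 37 °C in a shaking bath. Aliquots taken from 0 to 360 min and at 24 h; remaining parent measured by LC-MS/MS.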
# [3] = tested on: RBCs; assay type: in vitro ADME, human; conditions: 10% RBCs, all incubations (with and without CO or N2), BEN 3 μg/mL
# [4] = tested on: lysed RBCs; assay: BEN in lysed blood; assay type: in vitro ADME, human
# Outline: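 10% RBCs in plasma lysed by three freeze-thaw cycles and incubated at 37 °C alongside unlysed cells. Test compound added at 10 μg/mL final; sampled at 5, 60, 120 and 180 min. In a cofactor arm, NADH or NADPH (500 μM final) was added to lysed RBCs and sampling ran from 5 to 120 min. Parent quantified by LC-MS/MS.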
# [5] = BEN blood partitioning; assay type: in vitro ADME, human; conditions: 50% RBCs in plasma, on ice
# Outline: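 Blood (50% RBCs in plasma) held on ice with 1 mM disulfiram for 10 min, then dosed with test compound at 1000 ng/mL final. Blood sampled at 5–30 min and spun at 12,000 × g for 2 min; plasma acidified with H2SO4 and analysed by LC-MS/MS. Run in parallel in 100% plasma, in triplicate. Ratio taken as plasma-only concentration divided by plasma concentration from the 50%-RBC incubation.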
# [6] = tested on: RBCs; assay: Apparent Vmax and Km determination in 10% RBCs in plasma; assay type: in vitro ADME, human
# [7] = molecular target: T1, purified human ALDH1A1 (Homo sapiens, UniProt P00352); assay: Metabolism using purified ALDH isoforms: ALDH1A1; assay type: biochemical
# T1 sequence (P00352 1-501): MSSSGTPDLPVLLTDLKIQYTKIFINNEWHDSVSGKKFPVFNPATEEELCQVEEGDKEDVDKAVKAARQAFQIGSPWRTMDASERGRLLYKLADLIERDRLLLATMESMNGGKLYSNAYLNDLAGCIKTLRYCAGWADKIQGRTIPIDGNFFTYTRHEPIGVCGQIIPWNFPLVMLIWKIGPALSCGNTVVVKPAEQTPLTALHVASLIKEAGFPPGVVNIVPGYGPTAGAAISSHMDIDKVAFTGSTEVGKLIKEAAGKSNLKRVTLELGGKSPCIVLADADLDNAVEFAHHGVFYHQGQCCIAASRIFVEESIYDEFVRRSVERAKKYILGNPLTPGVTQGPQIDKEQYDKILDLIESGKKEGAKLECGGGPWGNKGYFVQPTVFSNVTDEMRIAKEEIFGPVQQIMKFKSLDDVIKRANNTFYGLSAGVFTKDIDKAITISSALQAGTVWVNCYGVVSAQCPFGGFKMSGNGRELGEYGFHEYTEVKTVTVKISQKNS
# Outline: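 Purified human ALDH1A1 (5 μg/mL) in […] pH 7.4 with 200 mM KCl and 4 mM DTT, plus test compound at 1000 ng/mL. Pre-incubated 10 min at 37 °C, then started with NAD or […] (1 mM) as the isozyme requires. Sampled at 0–60 min into H2SO4, acetonitrile-extracted, and parent and […] measured by LC-MS/MS. Inhibition arms used anti-ALDH1A1 antibody or disulfiram. Three independent experiments; rate normalised per μg enzyme.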
# [8] = molecular target: T2, ALDH2 (Homo sapiens, UniProt P05091); assay: Metabolism using purified ALDH isoforms: ALDH2; assay type: biochemical; conditions: purified ALDH2, BEN 1000 ng/mL
# T2 sequence (P05091 18-517): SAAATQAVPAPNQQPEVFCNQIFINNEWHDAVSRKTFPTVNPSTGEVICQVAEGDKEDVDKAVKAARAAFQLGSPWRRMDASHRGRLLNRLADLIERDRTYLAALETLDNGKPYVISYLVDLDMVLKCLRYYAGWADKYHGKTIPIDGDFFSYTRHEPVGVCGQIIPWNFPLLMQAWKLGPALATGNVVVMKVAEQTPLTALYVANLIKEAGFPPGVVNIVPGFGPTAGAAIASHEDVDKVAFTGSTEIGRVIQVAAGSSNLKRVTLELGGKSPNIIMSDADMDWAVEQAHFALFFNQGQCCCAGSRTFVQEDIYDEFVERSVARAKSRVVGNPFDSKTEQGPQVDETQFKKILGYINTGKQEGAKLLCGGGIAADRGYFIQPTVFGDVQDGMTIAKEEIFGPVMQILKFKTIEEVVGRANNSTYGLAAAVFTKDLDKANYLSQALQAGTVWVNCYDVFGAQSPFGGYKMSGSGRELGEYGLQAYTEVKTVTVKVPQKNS
# [9] = molecular target: T3, ALDH3A1 (Homo sapiens, UniProt P30838); assay: Metabolism using purified ALDH isoforms: ALDH3A1; assay type: biochemical; conditions: purified ALDH3A1, BEN 1000 ng/mL
# T3 sequence (P30838 1-453): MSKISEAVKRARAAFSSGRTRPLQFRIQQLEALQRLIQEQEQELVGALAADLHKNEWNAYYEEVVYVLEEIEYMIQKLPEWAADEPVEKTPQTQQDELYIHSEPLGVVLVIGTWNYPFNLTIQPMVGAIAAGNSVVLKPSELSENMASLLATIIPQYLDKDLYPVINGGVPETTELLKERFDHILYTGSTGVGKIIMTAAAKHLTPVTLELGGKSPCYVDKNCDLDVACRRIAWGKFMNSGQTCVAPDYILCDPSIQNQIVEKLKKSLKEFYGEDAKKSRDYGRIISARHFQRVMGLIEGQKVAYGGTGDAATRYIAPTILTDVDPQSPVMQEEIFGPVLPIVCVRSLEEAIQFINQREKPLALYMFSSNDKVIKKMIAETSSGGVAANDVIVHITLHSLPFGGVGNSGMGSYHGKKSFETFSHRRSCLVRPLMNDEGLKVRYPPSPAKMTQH
# [10] = molecular target: T4, ALDH5A1 (Homo sapiens, UniProt P51649); assay: Metabolism using purified ALDH isoforms: ALDH5A1; assay type: biochemical; conditions: purified ALDH5A1, BEN 1000 ng/mL
# T4 sequence (P51649 48-535): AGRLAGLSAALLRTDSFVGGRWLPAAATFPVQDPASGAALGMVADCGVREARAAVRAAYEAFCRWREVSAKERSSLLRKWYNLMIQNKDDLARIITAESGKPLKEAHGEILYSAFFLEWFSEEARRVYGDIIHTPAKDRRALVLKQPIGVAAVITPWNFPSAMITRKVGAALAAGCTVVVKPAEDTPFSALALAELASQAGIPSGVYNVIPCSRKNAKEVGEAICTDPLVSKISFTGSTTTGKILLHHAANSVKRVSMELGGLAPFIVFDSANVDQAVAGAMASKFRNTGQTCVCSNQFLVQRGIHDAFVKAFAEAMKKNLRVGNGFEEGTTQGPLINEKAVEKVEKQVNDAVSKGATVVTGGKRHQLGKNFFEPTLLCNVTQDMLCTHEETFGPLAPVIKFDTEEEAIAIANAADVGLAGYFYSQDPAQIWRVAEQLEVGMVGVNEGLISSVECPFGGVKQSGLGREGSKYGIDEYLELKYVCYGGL
# [11] = mice, after 20 mg/kg BEN; cited from earlier work
# [12] = humans, after 9 mg/m^2; cited from earlier work
# [13] = tested on: renal carcinoma cells (RCC); conditions: cited from earlier work
# [14] = tested on: RXF-393; conditions: mice, RXF-393 implanted subcutaneously or orthotopically under the renal capsule; cited from earlier work
# [15] = tested on: CYP3A; conditions: preliminary experiments; cited from earlier work
# [16] = but not plasma; cited from earlier work
# [17] = preliminary experiments; cited from earlier work
# [18] = cited from earlier work
# [19] = Lot 4 +7 days (7 day old blood stored at 4 °C), 10% RBCs
# [20] = mean over the lots of Table 1, 10% RBCs
smiles,measurement,setting,value
CC1=CC(=O)c2ccccc2C1=O [menadione],inhibition of BEN metabolism compared with vehicle control,"[1]; 3 mM menadione, 1.5% DMSO v:v, 10% RBCs",DMSO alone (1.5% DMSO v:v) caused the same extent of inhibition
same,inhibition of BEN metabolism (conversion of BEN to BA) in RBC,[1]; BEN 1 μg/mL,not inhibited; also recorded: only a partial inhibitory effect
"Cc1cc(N(CCOS(C)(=O)=O)CCOS(C)(=O)=O)ccc1C=O [BEN, 4-[bis[2-[(methylsulfonyl)-oxy]ethyl]amino]-2-methyl-benzaldehyde]",BEN remaining,"[2]; 10% RBCs, after 6 hours",5%
same,BEN remaining,"[2]; 10% RBCs, after one hour",54%
same,BEN remaining,"[2]; no RBCs, after 6 hours",59%
same,BEN remaining,"[2]; no RBCs, after one hour",99%
same,time after which the concentration of BEN was halved,[3],approximately 60 min
same,amount of BEN remaining,"[1]; control sample without inhibitor, 10% RBCs, BEN 1 μg/mL",0.5%
same,metabolism of BEN by lysed RBCs,"[4]; 10% RBCs lysed by freeze-thaw, no cofactor added",did not metabolize BEN
same,metabolism of BEN by lysed RBCs,[4]; 10% lysed RBCs + NADH 500 μM,restored the ability of lysed RBCs to metabolize BEN
same,metabolism of BEN by lysed RBCs,[4]; 10% lysed RBCs + NADPH 500 μM,partially restored the ability of lysed RBCs to metabolize BEN
same,time by which the equilibrium between RBCs and plasma was complete,[5],≤ 5 min
same,average plasma to whole blood partition ratio,"[5]; disulfiram 1 mM, BEN 1000 ng/mL, triplicate",1.25 ± 0.08
same,starting concentrations that display linear metabolism,[6]; 10% RBCs,below 400 ng/mL
same,Cl,"[6]; Lot 1 human blood, 10% RBCs",0.333 mL/min
same,Km,"[6]; Lot 1 human blood, 10% RBCs",196.3 ng/mL
same,Vmax,"[6]; Lot 1 human blood, 10% RBCs",65.44 ng/mL^−1•min^−1•[10% RBC]^−1
same,Cl,"[6]; Lot 2 human blood, 10% RBCs",0.2736 mL/min
same,Km,"[6]; Lot 2 human blood, 10% RBCs",319.5 ng/mL
same,Vmax,"[6]; Lot 2 human blood, 10% RBCs",87.42 ng/mL^−1•min^−1•[10% RBC]^−1
same,Cl,"[6]; Lot 3 human blood, 10% RBCs",0.282 mL/min
same,Km,"[6]; Lot 3 human blood, 10% RBCs",256.2 ng/mL
same,Vmax,"[6]; Lot 3 human blood, 10% RBCs",72.27 ng/mL^−1•min^−1•[10% RBC]^−1
same,Cl,[6]; [19],0.1432 mL/min
same,Km,[6]; [19],699.6 ng/mL
same,Vmax,[6]; [19],100.2 ng/mL^−1•min^−1•[10% RBC]^−1
same,Cl,"[6]; Lot 4 human blood, 10% RBCs",0.1859 mL/min
same,Km,"[6]; Lot 4 human blood, 10% RBCs",609.8 ng/mL
same,Vmax,"[6]; Lot 4 human blood, 10% RBCs",113.4 ng/mL^−1•min^−1•[10% RBC]^−1
same,Cl,"[6]; Lot 5 human blood, 10% RBCs",0.1588 mL/min
same,Km,"[6]; Lot 5 human blood, 10% RBCs",481.8 ng/mL
same,Vmax,"[6]; Lot 5 human blood, 10% RBCs",76.5 ng/mL^−1•min^−1•[10% RBC]^−1
same,Cl,"[6]; Lot 6 human blood, 10% RBCs",0.1836 mL/min
same,Km,"[6]; Lot 6 human blood, 10% RBCs",371.2 ng/mL
same,Vmax,"[6]; Lot 6 human blood, 10% RBCs",68.16 ng/mL^−1•min^−1•[10% RBC]^−1
same,Average apparent Km,"[6]; human RBC, abstract",373 ng/mL
same,"Cl, Mean",[6]; [20],0.22 mL/min
same,"Vmax, Mean",[6]; [20],83.3 ng/mL^−1•min^−1•[10% RBC]^−1
same,ability of isoform to metabolize BEN,"[7]; purified ALDH1A1, BEN 1000 ng/mL",showed the ability to metabolize BEN
same,rate of disappearance of BEN,"[7]; three independent experiments, 5 μg/mL purified enzyme, BEN 1000 ng/mL, 37 °C",0.172 ng/min/μg of enzyme and 0.224 ng/min/μg of enzyme and 0.154 ng/min/μg of enzyme
same,ability of isoform to metabolize BEN,[8],ALDH1A1 was the only isoform that showed the ability to metabolize BEN
same,ability of isoform to metabolize BEN,[9],ALDH1A1 was the only isoform that showed the ability to metabolize BEN
same,ability of isoform to metabolize BEN,[10],ALDH1A1 was the only isoform that showed the ability to metabolize BEN
same,exposures observed,[11],16 ng/mL
same,exposures observed,[12],14.5 ng/mL
same,activity in the NCI 60 cell line screen,[13],specific activity against renal carcinoma cells (RCC)
same,antitumor activity,[14],demonstrated antitumor activity
same,metabolism in liver microsomal fraction,[15],undergoes N-dealkylation
same,conversion in whole blood,[16],rapidly converted to its carboxylic acid analogue (BA)
same,metabolism in cytosolic fraction,[17],oxidized
same,in vitro half-life in plasma,[18],22 min
CCN(CC)C(=S)SSC(=S)N(CC)CC [disulfiram],inhibition of BEN metabolism (conversion of BEN to BA) in RBC,[1]; BEN 1 μg/mL,inhibited; also recorded: almost complete inhibition
same,inhibition of BEN metabolism by purified ALDH1A1,"[7]; reaction mixture with 4 mM DTT, antibodies at 100x",did not inhibit
